# Laboratory results from ChEMBL document CHEMBL5058577, “EUbOPEN Chemogenomics Library 2 (Multiplex)” (2022).
# System: U2OS
# Experiment: Multiplex assay against U2OS
# Assay type: toxicity, cell-based
# Conditions: human
# How it was run: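 Live cells were stained at seeding with Hoechst33342, BioTracker Green Microtubule Cytoskeleton Dye, MitoTracker Red and Annexin V Alexa Fluor 680, then imaged on a CQ1 microscope at 37°C and 5% CO2 after compound addition. CellPathfinder machine-learning gating split cells into Hoechst high-intensity objects or normal cells. Normal cells were split into healthy, pyknosed or fragmented nuclei, and pyknosed cells into mitotic or apoptotic. Tubulin, mitochondrial-mass and membrane-permeability phenotypes are per cents of healthy-nucleus cells.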
# [1] = 12 h, 1 µM, compound concentration 1 uM, replicate 1
# [2] = 12 h, 1 µM, compound concentration 1 uM, replicate 2
# [3] = 12 h, 10 µM, compound concentration 10 uM, replicate 1
# [4] = 12 h, 10 µM, compound concentration 10 uM, replicate 2
# [5] = 24 h, 1 µM, compound concentration 1 uM, replicate 1
# [6] = 24 h, 1 µM, compound concentration 1 uM, replicate 2
# [7] = 24 h, 10 µM, compound concentration 10 uM, replicate 1
# [8] = 24 h, 10 µM, compound concentration 10 uM, replicate 2
# [9] = 48 h, 1 µM, compound concentration 1 uM, replicate 1
# [10] = 48 h, 1 µM, compound concentration 1 uM, replicate 2
# [11] = 48 h, 10 µM, compound concentration 10 uM, replicate 1
# [12] = 48 h, 10 µM, compound concentration 10 uM, replicate 2
compound,measurement,setting,value
N#Cc1c(N)nc(SCc2csc(-c3ccc(Cl)cc3)n2)c(C#N)c1-c1ccc(OCCO)cc1 [CAPADENOSON],Population Apoptotic (%),[1],78%
same,Population Fragmented Nuclei (%),[1],25%
same,Population Healthy Nuclei (%),[1],65%
same,Population Hoechst High Intensity Objects (%),[1],5%
same,Population Membrane Permeable-Phenotype (%),[1],14%
same,Population Mitochondria Different-Phenotype (%),[1],4%
same,Population Mitotic Cells (%),[1],21%
same,Population Normal (%),[1],94%
same,Population Pyknosed Nuclei (%),[1],8%
same,Population Tubulin-Different-Phenotype (%),[1],10%
same,Total Cell Count,[1],236
same,Population Apoptotic (%),[2],80%
same,Population Fragmented Nuclei (%),[2],18%
same,Population Healthy Nuclei (%),[2],75%
same,Population Hoechst High Intensity Objects (%),[2],1%
same,Population Membrane Permeable-Phenotype (%),[2],5%
same,Population Mitochondria Different-Phenotype (%),[2],2%
same,Population Mitotic Cells (%),[2],20%
same,Population Normal (%),[2],98%
same,Population Pyknosed Nuclei (%),[2],6%
same,Population Tubulin-Different-Phenotype (%),[2],1%
same,Total Cell Count,[2],150
same,Population Apoptotic (%),[3],64%
same,Population Fragmented Nuclei (%),[3],35%
same,Population Healthy Nuclei (%),[3],40%
same,Population Hoechst High Intensity Objects (%),[3],5%
same,Population Membrane Permeable-Phenotype (%),[3],70%
same,Population Mitochondria Different-Phenotype (%),[3],37%
same,Population Mitotic Cells (%),[3],35%
same,Population Normal (%),[3],94%
same,Population Pyknosed Nuclei (%),[3],24%
same,Population Tubulin-Different-Phenotype (%),[3],65%
same,Total Cell Count,[3],255
same,Population Apoptotic (%),[4],68%
same,Population Fragmented Nuclei (%),[4],24%
same,Population Healthy Nuclei (%),[4],56%
same,Population Hoechst High Intensity Objects (%),[4],0%
same,Population Membrane Permeable-Phenotype (%),[4],49%
same,Population Mitochondria Different-Phenotype (%),[4],61%
same,Population Mitotic Cells (%),[4],31%
same,Population Normal (%),[4],99%
same,Population Pyknosed Nuclei (%),[4],18%
same,Population Tubulin-Different-Phenotype (%),[4],70%
same,Total Cell Count,[4],102
same,Population Apoptotic (%),[5],87%
same,Population Fragmented Nuclei (%),[5],23%
same,Population Healthy Nuclei (%),[5],64%
same,Population Hoechst High Intensity Objects (%),[5],3%
same,Population Membrane Permeable-Phenotype (%),[5],9%
same,Population Mitochondria Different-Phenotype (%),[5],4%
same,Population Mitotic Cells (%),[5],12%
same,Population Normal (%),[5],96%
same,Population Pyknosed Nuclei (%),[5],12%
same,Population Tubulin-Different-Phenotype (%),[5],6%
same,Total Cell Count,[5],263
same,Population Apoptotic (%),[6],61%
same,Population Fragmented Nuclei (%),[6],16%
same,Population Healthy Nuclei (%),[6],71%
same,Population Hoechst High Intensity Objects (%),[6],0%
same,Population Membrane Permeable-Phenotype (%),[6],5%
same,Population Mitochondria Different-Phenotype (%),[6],2%
same,Population Mitotic Cells (%),[6],38%
same,Population Normal (%),[6],99%
same,Population Tubulin-Different-Phenotype (%),[6],2%
same,Total Cell Count,[6],176
same,Population Apoptotic (%),[7],71%
same,Population Fragmented Nuclei (%),[7],36%
same,Population Healthy Nuclei (%),[7],37%
same,Population Hoechst High Intensity Objects (%),[7],5%
same,Population Membrane Permeable-Phenotype (%),[7],47%
same,Population Mitochondria Different-Phenotype (%),[7],38%
same,Population Mitotic Cells (%),[7],28%
same,Population Normal (%),[7],94%
same,Population Pyknosed Nuclei (%),[7],26%
same,Population Tubulin-Different-Phenotype (%),[7],47%
same,Total Cell Count,[7],253
same,Population Apoptotic (%),[8],69%
same,Population Fragmented Nuclei (%),[8],25%
same,Population Healthy Nuclei (%),[8],49%
same,Population Hoechst High Intensity Objects (%),[8],2%
same,Population Membrane Permeable-Phenotype (%),[8],34%
same,Population Mitochondria Different-Phenotype (%),[8],58%
same,Population Mitotic Cells (%),[8],30%
same,Population Normal (%),[8],97%
same,Population Pyknosed Nuclei (%),[8],24%
same,Population Tubulin-Different-Phenotype (%),[8],60%
same,Total Cell Count,[8],95
same,Population Apoptotic (%),[9],80%
same,Population Fragmented Nuclei (%),[9],23%
same,Population Healthy Nuclei (%),[9],67%
same,Population Hoechst High Intensity Objects (%),[9],3%
same,Population Membrane Permeable-Phenotype (%),[9],9%
same,Population Mitochondria Different-Phenotype (%),[9],6%
same,Population Mitotic Cells (%),[9],20%
same,Population Normal (%),[9],96%
same,Population Pyknosed Nuclei (%),[9],8%
same,Population Tubulin-Different-Phenotype (%),[9],6%
same,Total Cell Count,[9],355
same,Population Apoptotic (%),[10],84%
same,Population Fragmented Nuclei (%),[10],12%
same,Population Healthy Nuclei (%),[10],79%
same,Population Hoechst High Intensity Objects (%),[10],0%
same,Population Membrane Permeable-Phenotype (%),[10],6%
same,Population Mitochondria Different-Phenotype (%),[10],3%
same,Population Mitotic Cells (%),[10],15%
same,Population Normal (%),[10],99%
same,Population Tubulin-Different-Phenotype (%),[10],5%
same,Total Cell Count,[10],220
same,Population Apoptotic (%),[11],86%
same,Population Fragmented Nuclei (%),[11],44%
same,Population Healthy Nuclei (%),[11],30%
same,Population Hoechst High Intensity Objects (%),[11],5%
same,Population Membrane Permeable-Phenotype (%),[11],46%
same,Population Mitochondria Different-Phenotype (%),[11],31%
same,Population Mitotic Cells (%),[11],13%
same,Population Normal (%),[11],94%
same,Population Pyknosed Nuclei (%),[11],25%
same,Population Tubulin-Different-Phenotype (%),[11],37%
same,Total Cell Count,[11],285
same,Population Apoptotic (%),[12],66%
same,Population Fragmented Nuclei (%),[12],30%
same,Population Healthy Nuclei (%),[12],49%
same,Population Hoechst High Intensity Objects (%),[12],4%
same,Population Membrane Permeable-Phenotype (%),[12],45%
same,Population Mitochondria Different-Phenotype (%),[12],45%
same,Population Mitotic Cells (%),[12],33%
same,Population Normal (%),[12],95%
same,Population Pyknosed Nuclei (%),[12],20%
same,Population Tubulin-Different-Phenotype (%),[12],50%
same,Total Cell Count,[12],109
